From ChEMBL document CHEMBL4138242, “Synthesis and antibacterial evaluation of novel cationic chalcone derivatives possessing broad spectrum antibacterial activity” (Eur J Med Chem, 2018)
Activity calls are given as the source filed them. The calls are words filed in the database; no cut-off is given here.

Experiments:
[1] = system: Staphylococcus aureus; test: Antibacterial activity against Staphylococcus aureus ATCC 29213 after 16 to 20 hrs by broth microdilution method; type: functional
In short: (§1)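 Broth microdilution per CLSI. Bacteria grown 4-6 h (about 10⁸ CFU/mL), then diluted to about 10⁶ CFU/mL. Medium: Mueller-Hinton broth, except Luria-Bertani broth for E. coli. Compounds in sterile water, twofold series 256-0.5 µg/mL, mixed 1:1 with inoculum, 37 °C for 16-20 h. MIC is the lowest concentration without visible growth. Duplicate wells; experiment repeated at least twice.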

[2] = system: Enterococcus faecalis; test: Antibacterial activity against Enterococcus faecalis ATCC 29212 after 16 to 20 hrs by broth microdilution method; type: functional; in short: as §1
[3] = system: Escherichia coli; test: Antibacterial activity against Escherichia coli ATCC 25922 after 16 to 20 hrs by broth microdilution method; type: functional; in short: as §1
[4] = system: Salmonella enterica; test: Antibacterial activity against Salmonella enterica ATCC 13076 after 16 to 20 hrs by broth microdilution method; type: functional; in short: as §1
[5] = Hemolytic activity in sheep RBC after 1 hr; type: ADME, cell-based, Ovis aries, Erythrocyte; details: sheep red blood cells (erythrocytes)
In short: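 Sheep red blood cells (150 µL suspension) mixed with 50 µL of compound dilutions (5120-10 µg/mL), 1 h at 37 °C, then centrifuged. Supernatant read at 540 nm. Percent hemolysis calculated relative to RBC-only control (0%) and 0.1% Triton X-100 (100%).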

[6] = system: Staphylococcus aureus; test: Induction of cytoplasmic membrane depolarization in Staphylococcus aureus ATCC 29213 at 10 to 20 ug/ml measured every 2 mins for 12 mins by DiSC35 dye-based fluorescence assay; type: functional, organism-based
In short: (§2)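 Mid-log cells (~10⁸ CFU/mL) were suspended in PBS (S. aureus) or HEPES/glucose/KCl with EDTA (E. coli). They were preloaded with DiSC3(5) for 30 min (S. aureus) or 40 min (E. coli), and baseline fluorescence was read for 8 min. Compound was added to 20 µg/mL final, and fluorescence (ex 622/em 670 nm) was read every 2 min for 12 min. Water served as control.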

[7] = system: Escherichia coli; test: Induction of cytoplasmic membrane depolarization in Escherichia coli ATCC 25922 at 10 to 20 ug/ml measured every 2 mins for 12 mins by DiSC35 dye-based fluorescence assay; type: functional, organism-based; in short: as §2
[8] = system: Staphylococcus aureus; test: Induction of inner membrane permeabilization in Staphylococcus aureus ATCC 29213 at 10 to 20 ug/ml measured every 2 mins for 12 mins by propidium iodide staining-based fluorescence assay; type: functional, organism-based
In short: (§3)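 Mid-log cells (~10⁸ CFU/mL) were suspended in PBS (S. aureus) or HEPES/glucose/KCl (E. coli). They were preincubated with propidium iodide for 30 min (S. aureus) or 40 min (E. coli), and baseline fluorescence was read for 8 min. Compound was added to 20 µg/mL final, and fluorescence (ex 535/em 617 nm) was read every 2 min for 12 min.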

[9] = system: Escherichia coli; test: Induction of inner membrane permeabilization in Escherichia coli ATCC 25922 at 10 to 20 ug/ml measured every 2 mins for 12 mins by propidium iodide staining-based fluorescence assay; type: functional, organism-based; in short: as §3

| MIC [1] [µg/mL] | MIC [2] [µg/mL] | MIC [3] [µg/mL] | MIC [4] [µg/mL] | SMILES | HC50 at 1 h [5] [µg/mL] | Activity [6] | Activity [7] | Activity [8] | Activity [9] |
| --- | --- | --- | --- | --- | --- | --- | --- | --- | --- |
| 4 | 8 | 16 | 32 | CCCCCCCC[N+](C)(C)CC(=O)Nc1ccc(C(=O)/C=C/c2ccccn2)cc1.[Cl-] | 187 | – | – | – | – |
| 4 | 8 | 16 | 32 | CCCCCCCC[N+](C)(C)CC(=O)Nc1ccc(C(=O)/C=C/c2ccncc2)cc1.[Cl-] | 200 | – | – | – | – |
| > 128 | > 128 | > 128 | > 128 | CCCCCCCCCCCCCCCCCC[N+](C)(C)CC(=O)Nc1ccc(C(=O)/C=C/c2ccccc2F)cc1.[Cl-] | 444 | – | – | – | – |
| 0.5 | 2 | 2 | 8 | CCCCCCCC[N+](C)(C)CC(=O)Nc1ccc(C(=O)/C=C/c2cccc(F)c2F)cc1.[Cl-] | 56 | Active | Active | Active | Active |
| 32 | 32 | 128 | 128 | CCCCCCCC[N+](C)(C)CC(=O)Nc1ccc(C(=O)/C=C/c2c(F)cccc2F)cc1.[Cl-] | 50 | – | – | – | – |
| 4 | 8 | 16 | 32 | CCCCCCCC[N+](C)(C)CC(=O)Nc1ccc(C(=O)/C=C/c2cccnc2)cc1.[Cl-] | 127 | – | – | – | – |
| 4 | 8 | 16 | 32 | CCCCCCCC[N+](C)(C)CC(=O)Nc1ccc(C(=O)/C=C/c2cccc(Br)n2)cc1.[Cl-] | 363 | – | – | – | – |
| 2 | 8 | 8 | 16 | CCCCCCCC[N+](C)(C)CC(=O)Nc1ccc(C(=O)/C=C/c2ncccc2F)cc1.[Cl-] | 83 | – | – | – | – |
| 2 | 4 | 16 | 16 | CCCCCCCC[N+](C)(C)CC(=O)Nc1ccc(C(=O)/C=C/c2ccc(C(C)(C)C)cc2)cc1.[Cl-] | 284 | – | – | – | – |
| 32 | 32 | 64 | 128 | CCCC[N+](C)(C)CC(=O)Nc1ccc(C(=O)/C=C/c2cccs2)cc1.[Cl-] | 360 | – | – | – | – |
